Compound activity from PubChem.
This is a sample that favours compounds with a hit; in the whole collection about 3.6% have one here.
SR-BI DiI-HDL act: activators of SR-BI mediated HDL lipid uptake. 320,000 compounds, 0.096% hits. activation, % at 12.5 µM. CHO ldlA[mSR-BI] cells, DiI-HDL uptake fluorescence, 3 h; 100 = double the neutral-control signal. AID 504775;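 active means mean replicate activation of at least 60% and every replicate at or above 60%; inconclusive means mean or all-replicate condition met, but not both; inactive means mean below 60% and not all replicates reaching 60%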;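 further: 0% = median plate neutral-control signal and 100% = twice that signal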
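Assay system: CHO ldlA[mSR-BI] cells, LDL receptor-null, SR-BI overexpressing; medium: Ham's F12 with 0.5% BSA, HEPES 25 mM, pH 7.4; also added: DiI-HDL 10 µg/mL; timing: 3 h uptake period with compound, 37 °C; signal: DiI fluorescence, bottom read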
Wnt bcat act: activators of Wnt/beta-catenin signaling; 300,000 compounds, 1.2% hits; Wnt/beta-catenin reporter cell assay, activator, plate reader; activation, % at 9.35 µM; AID 743398; in the data active means activation above about 30%, passing the limit was not always enough; inconclusive means no clear call, values can overlap the other calls;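 further: 0% = neutral control wells and 100% = positive control wells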
HSF-1 act: increases HSF-1 driven luciferase reporter signal. AID 504408. activation, % at 9 µM. NIH3T3-HGL HSF-1 luciferase reporter, MG132, 8 h; 100% = twice DMSO control signal. 300,000 compounds, 1.7% hits;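 active means mean replicate activation of at least 50% with a set share of replicates each reaching 50%; inconclusive means only one of those two conditions met; inactive means mean below 50% and too few replicates reaching it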;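 further: 0% = median of the neutral control wells and 100% = twice that signal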
SR-BI DiI inh: mouse SR-BI HDL lipid transfer inhibition. Q61009. ldlA[mSR-BI] CHO cells, DiI-HDL uptake fluorescence, 3 h. inhibition, % at 12.5 µM. 320,000 compounds, 0.96% hits;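 active means mean replicate inhibition of at least 70% and a set share of replicates each scoring 70 or more; inconclusive means meets just one of the two criteria; inactive means fails both criteria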;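 further: 0% = median of neutral control wells and 100% = median of positive control wells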
Target sequence (Q61009 whole entry, looked up): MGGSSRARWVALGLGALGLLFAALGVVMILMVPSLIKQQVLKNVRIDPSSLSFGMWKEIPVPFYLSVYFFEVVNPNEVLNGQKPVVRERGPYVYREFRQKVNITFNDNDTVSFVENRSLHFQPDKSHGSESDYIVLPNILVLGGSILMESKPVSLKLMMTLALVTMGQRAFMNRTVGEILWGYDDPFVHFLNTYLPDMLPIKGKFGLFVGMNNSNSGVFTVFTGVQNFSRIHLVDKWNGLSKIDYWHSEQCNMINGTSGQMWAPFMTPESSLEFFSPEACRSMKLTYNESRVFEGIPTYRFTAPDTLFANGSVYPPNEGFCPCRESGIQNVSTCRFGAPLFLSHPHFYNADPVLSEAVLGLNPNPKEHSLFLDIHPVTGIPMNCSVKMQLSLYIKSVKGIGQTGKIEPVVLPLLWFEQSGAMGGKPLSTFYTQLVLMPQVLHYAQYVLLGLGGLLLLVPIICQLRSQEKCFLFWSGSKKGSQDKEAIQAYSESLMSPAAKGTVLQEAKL
MITF TRPM1 HTS: MITF TRPM1 promoter activation in melanoma cells. activation, % at 12.5 µM. SK-MEL-5 TRPM1-promoter luciferase, 24 h; % of positive control, neutral wells = 0. AID 588334. 300,000 compounds, 0.75% hits;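 active means mean activation of at least 80% with every replicate also reaching 80%; inconclusive means mean reaches 80% but some replicate falls short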;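 further: 0% = neutral control wells and 100% = parthenolide positive control wells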
Numbers without * were called inactive; ? = inconclusive; / = not tested or not shown.

SMILES	SR-BI DiI-HDL act	Wnt bcat act	HSF-1 act	SR-BI DiI inh	MITF TRPM1 HTS
Cc1ccccc1CN1CCN(c2nc3ccccc3s2)CC1	14	?	81*	-14	76
COc1cccc(C(=O)Nc2ccc(NC(=O)C3CC3)cn2)c1	/	24	35	/	102*
CC(=O)Nc1cnc(-c2ccc3c(c2)OCO3)cn1	/	40*	/	/	/
CC1(C(=O)NS(=O)(=O)C2CC2)CCCN(C(=O)c2ccc3ccccc3c2)C1 (configuration not stated)	/	0	/	/	/
O=S1(=O)c2ccc(Br)cc2OC[C@H](c2ccccc2)N1Cc1ccccc1	/	-4	/	/	/
CC1=NN(c2ccccc2)C(=O)/C1=C/C=C/C=C/N(C)C	29	-2	32	-29	-3
COc1ccc(C(=O)NC2CCN(C(=S)NCc3ccco3)CC2)cc1	7	-1	56*	-7	-2
Cc1cc(C(=O)N2CCC2(C)C(=O)O)c(C)o1 (configuration not stated)	/	-1	/	/	/
Cc1ccc(SCc2cn3c(C)csc3n2)cc1	4	1	91*	-4	84*
COc1ccc(NC(=S)Nc2ccc3snnc3c2)cc1	-25	4	9	25	51
COc1cc(C(=O)Nc2ccc(Cl)c([N+](=O)[O-])c2)cc(OC)c1OC	-80	-2	6	80*	1
O=C(CSC1=NCCN1)Nc1cccc([N+](=O)[O-])c1	-82	41*	26	82*	-37
CC(=NC1CC1)C1=C(O)c2ccccc2C1=O	13	-2	10	-13	98*
O=C(CN1C(=O)NC2(CCCC2)C1=O)OCC(=O)c1cccc(Cl)c1	0	-2	/	0	69
CC(C)C1C(=O)N(Cc2cn(Cc3ccco3)nn2)CCS(=O)(=O)N1Cc1ccc(-c2ccc(F)cc2)cc1 (configuration not stated)	/	-3	/	/	/
CCOc1ccc(OCC(=O)NCCS(=O)(=O)N2CCN(c3ccccc3)CC2)cc1	/	-2	/	/	/
O=C(NCCc1cccs1)Nc1ccc2nc([C@@H]3O[C@H](CO)[C@@H](O)[C@H]3O)[nH]c2c1	/	1	/	/	/
O=C(COc1ccccc1Br)NC(=O)NC1CCCC1	-7	11	/	7	141*
COc1ccccc1/C=C/C=N/NC(=O)c1ccccn1	-12	19	39	12	97*
COc1ccc2nc(Cl)cc(Cl)c2c1	-19	2	-11	19	/
COc1cccc(CN2CCC2(C)C(=O)Nc2cccc(Oc3ccccc3)c2)c1F (configuration not stated)	/	0	/	/	/
Cc1ccc(OCC(=O)O/N=C(\N)c2ccncc2)c(C)c1	/	20	25	/	161*
CCN(CC)S(=O)(=O)c1ccc(C(=O)Nc2cc3oc4ccccc4c3cc2OC)cc1	-54	/	8	54	5
Cc1csc(NC(=O)Nc2cccc(Cl)c2)n1	-16	49*	55*	16	65
CNc1oc(C)nc1S(=O)(=O)c1ccccc1	48	/	-13	-48	-7
SMILES	SR-BI DiI-HDL act	Wnt bcat act	HSF-1 act	SR-BI DiI inh	MITF TRPM1 HTS
Cc1ccc(-n2nc3c(n2)/C(=N/O)CC/C3=N\O)cc1	14	43*	34	-14	25
Cc1ccc(C(=O)N2O[C@]34C=C[C@]25C[C@@H](O)CC[C@]5(C)C3CC[C@]2(C)[C@@H]([C@H](C)/C=C/[C@H](C)C(C)C)CC[C@H]24)cc1 (some centres not stated)	/	0	/	/	/
Nc1nc(Nc2ccccc2)sc1C(=O)c1ccccc1	-14	51*	62*	14	/
CC1=NN(C(=O)c2ccccc2-n2cccc2)C(O)(C(F)(F)F)C1 (configuration not stated)	32	-3	-17	-32	6
CCNCc1ccccc1OCc1ccccc1	18	0	-12	-18	5
CC(C)(C)CNC(=O)c1ccc2c(c1)S(=O)(=O)c1cc(Cl)ccc1C2=O	0	0	/	0	-6
CCc1cc(C(=O)NNC(=S)Nc2cccc(C)c2)cs1	1	39*	37	-1	/
CCOC(=O)c1ccc(NC(=O)c2nn(C)cc2Br)cc1	-28	1	34	28	83*
COc1cc(Cl)cc(/C=C/c2ccc3ccccc3n2)c1OC(C)=O	-80	/	183*	80*	74
C=CCc1cccc(CNc2nc3ccccc3n2CCN2CCOCC2)c1O	2	/	118*	-2	2
O=C(Nc1ccc2oc(=O)ccc2c1)c1ccc2ccccc2c1	-27	11	60*	27	50
CCOc1ccc(N=C(C)C2=C(O)c3ccccc3C2=O)cc1	3	39*	63*	-3	/
O=C(NCc1ccc(F)cc1)c1cc(C2CCCN(C(=O)C3CCCCC3)C2)on1 (configuration not stated)	/	-7	/	/	/
CC(C)NC(=O)N(C)C[C@H]1Oc2cc(C#Cc3ccc(F)cc3)ccc2S(=O)(=O)N([C@H](C)CO)C[C@H]1C	/	0	/	/	/
CCCC(=O)N(C)c1nnc(-c2ccc(OC)cc2)s1	8	34*	-30	-8	57
Cc1cccc(NC(=O)CNC(=O)COc2ccc(C(=O)c3ccc(F)cc3)cc2)c1C	33	42*	-13	-33	-15
COc1ccccc1OCC(=O)N1CCN(S(=O)(=O)c2ccc(Cl)cc2)CC1	-26	-5	/	26	12
COc1ccc(/C=C/C(=O)c2ccc(O)cc2)cc1CN1CCOCC1	-17	/	35	17	-16
C[C@H](O)[C@@H]1C(=O)N2CCc3c([nH]c4cccc(-c5ccccc5)c34)[C@@H]2C[C@@H]1N(C)C(=O)OCc1ccccc1	/	-2	/	/	/
Cc1ccc2cccc(Oc3ncnc4sc(C)c(C)c34)c2n1	-77	-2	0	77*	2
COc1ccc(-c2cc(=O)c3c(C)cc(O)cc3o2)cc1	-29	67*	/	29	75
O=C1Nc2ccccc2-n2nnnc2C1N1CCN(C(=O)C2CCCO2)CC1 (configuration not stated)	/	-2	/	/	/
O=C(Nc1nc2c(F)cc(F)cc2s1)c1ccccn1	2	26	423*	-2	-64
Cc1cc(C)cc(NS(=O)(=O)c2ccc(NC(=S)Nc3ccccc3)cc2)c1	33	0	13	-33	-4
COc1cccc(/C=N/NC(=O)c2nc(-c3ccccc3)cc(-c3ccccc3)n2)c1	-81	-2	3	81*	/
COc1ccc(C(C(=O)NC2CCCC2)N(Cc2ccccc2)C(=O)c2snc(C(N)=O)c2N)cc1OC (configuration not stated)	11	9	52*	-11	-1
